Measurements published in ChEMBL document CHEMBL1141859, “Synthesis and antimicrobial activity of 5-hydroxymethyl- 8-methyl-2-(N-arylimino)-pyrano[2,3-c]pyridine-3-(N-aryl)-carboxamides” (2005).
In brackets after ≈: the same amount, converted by molar mass.

How the values were obtained:
Assay type in all cases: functional
Staphylococcus aureus = test: Antibacterial activity against Staphylococcus aureus
Summary of the method: (§1)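 Twofold serial broth dilution in tubes, triplicate. Ten tubes of seeded broth (2 mL each); compound added as a 1 mg/mL DMF solution to the first tube, then serially transferred. Bacteria inoculated at 2×10^5 cfu/mL and incubated at 37 °C for 18–24 h. MIC (µg/mL) read visually. DMF solvent, positive growth and standard drug controls run alongside.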

Candida albicans = test: Antifungal activity against Candida albicans
Summary of the method: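 For Candida albicans: broth double-dilution in tubes, run in triplicate. Compound added as a 1 mg/mL DMF solution to the first of ten seeded-broth tubes (2 mL), then serially diluted by transfer. Fungal inoculum 5×10^5 cfu/mL; incubation at 30 °C for 48 h. MIC (µg/mL) by visual reading. Controls were DMF solvent, positive growth and standard drug.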

Escherichia coli = test: Antibacterial activity against Escherichia coli; summary of the method: as §1
Proteus vulgaris = test: Antibacterial activity against Proteus vulgaris; summary of the method: as §1
Pseudomonas aeruginosa = test: Antibacterial activity against Pseudomonas aeruginosa; summary of the method: as §1

SMILES	MIC (Staphylococcus aureus)	MIC (Candida albicans)	MIC (Escherichia coli)	MIC (Proteus vulgaris)	MIC (Pseudomonas aeruginosa)
Cc1ccc(/N=c2\oc3c(C)ncc(CO)c3cc2C(=O)Nc2ccccc2C)cc1C	100 µg/mL (≈ 234 µM)	100 µg/mL (≈ 234 µM)	50 µg/mL (≈ 117 µM)	50 µg/mL (≈ 117 µM)	25 µg/mL (≈ 58.5 µM)
Cc1ncc(CO)c2cc(C(=O)Nc3ccccc3)/c(=N/c3ccccc3)oc12	50 µg/mL (≈ 130 µM)	50 µg/mL (≈ 130 µM)	25 µg/mL (≈ 64.9 µM)	50 µg/mL (≈ 130 µM)	50 µg/mL (≈ 130 µM)
CCc1ccc(NC(=O)c2cc3c(CO)cnc(C)c3o/c2=N\c2ccc3c(c2)OCO3)cc1	100 µg/mL (≈ 219 µM)	12.5 µg/mL (≈ 27.3 µM)	50 µg/mL (≈ 109 µM)	50 µg/mL (≈ 109 µM)	50 µg/mL (≈ 109 µM)
Cc1ccc(NC(=O)c2cc3c(CO)cnc(C)c3o/c2=N\c2ccc(Oc3ccccc3)cc2)cc1	50 µg/mL (≈ 102 µM)	12.5 µg/mL (≈ 25.4 µM)	50 µg/mL (≈ 102 µM)	50 µg/mL (≈ 102 µM)	50 µg/mL (≈ 102 µM)
Cc1cccc(NC(=O)c2cc3c(CO)cnc(C)c3o/c2=N\c2ccccc2)c1	100 µg/mL (≈ 250 µM)	12.5 µg/mL (≈ 31.3 µM)	50 µg/mL (≈ 125 µM)	50 µg/mL (≈ 125 µM)	25 µg/mL (≈ 62.6 µM)
COc1ccc(NC(=O)c2cc3c(CO)cnc(C)c3o/c2=N\c2ccc(Cl)c(Cl)c2)c(OC)c1	50 µg/mL (≈ 97.2 µM)	50 µg/mL (≈ 97.2 µM)	50 µg/mL (≈ 97.2 µM)	50 µg/mL (≈ 97.2 µM)	50 µg/mL (≈ 97.2 µM)
COc1ccc(/N=c2\oc3c(C)ncc(CO)c3cc2C(=O)Nc2cccc(C)c2)cc1OC	50 µg/mL (≈ 109 µM)	50 µg/mL (≈ 109 µM)	50 µg/mL (≈ 109 µM)	100 µg/mL (≈ 218 µM)	100 µg/mL (≈ 218 µM)
COc1ccc(/N=c2\oc3c(C)ncc(CO)c3cc2C(=O)Nc2cccc(C)c2)c(OC)c1	50 µg/mL (≈ 109 µM)	50 µg/mL (≈ 109 µM)	50 µg/mL (≈ 109 µM)	50 µg/mL (≈ 109 µM)	25 µg/mL (≈ 54.4 µM)
Cc1ccc(NC(=O)c2cc3c(CO)cnc(C)c3o/c2=N\c2cccc(Cl)c2)cc1	50 µg/mL (≈ 115 µM)	25 µg/mL (≈ 57.6 µM)	50 µg/mL (≈ 115 µM)	50 µg/mL (≈ 115 µM)	50 µg/mL (≈ 115 µM)
COc1cc(/N=c2\oc3c(C)ncc(CO)c3cc2C(=O)Nc2ccccc2)cc(OC)c1	50 µg/mL (≈ 112 µM)	100 µg/mL (≈ 224 µM)	50 µg/mL (≈ 112 µM)	50 µg/mL (≈ 112 µM)	25 µg/mL (≈ 56.1 µM)
Cc1ccc(NC(=O)c2cc3c(CO)cnc(C)c3o/c2=N\c2ccccc2I)cc1	25 µg/mL (≈ 47.6 µM)	50 µg/mL (≈ 95.2 µM)	50 µg/mL (≈ 95.2 µM)	100 µg/mL (≈ 190 µM)	50 µg/mL (≈ 95.2 µM)
CCc1ccc(/N=c2\oc3c(C)ncc(CO)c3cc2C(=O)Nc2ccccc2)cc1	50 µg/mL (≈ 121 µM)	50 µg/mL (≈ 121 µM)	50 µg/mL (≈ 121 µM)	50 µg/mL (≈ 121 µM)	50 µg/mL (≈ 121 µM)
COc1cc(/N=c2\oc3c(C)ncc(CO)c3cc2C(=O)Nc2cccc(C)c2)cc(OC)c1	25 µg/mL (≈ 54.4 µM)	12.5 µg/mL (≈ 27.2 µM)	100 µg/mL (≈ 218 µM)	100 µg/mL (≈ 218 µM)	50 µg/mL (≈ 109 µM)
Cc1ncc(CO)c2cc(C(=O)Nc3ccccc3)/c(=N/c3ccc4c(c3)OCO4)oc12	50 µg/mL (≈ 116 µM)	50 µg/mL (≈ 116 µM)	25 µg/mL (≈ 58.2 µM)	50 µg/mL (≈ 116 µM)	50 µg/mL (≈ 116 µM)
COc1cccc(/N=c2\oc3c(C)ncc(CO)c3cc2C(=O)Nc2ccc(C)cc2)c1	50 µg/mL (≈ 116 µM)	50 µg/mL (≈ 116 µM)	25 µg/mL (≈ 58.2 µM)	100 µg/mL (≈ 233 µM)	50 µg/mL (≈ 116 µM)
OC(Cn1cncn1)(Cn1cncn1)c1ccc(F)cc1F [FLUCONAZOLE]	–	50 µg/mL (≈ 163 µM)	–	–	–
Cc1cccc(/N=c2\oc3c(C)ncc(CO)c3cc2C(=O)Nc2ccccc2)c1	100 µg/mL (≈ 250 µM)	100 µg/mL (≈ 250 µM)	100 µg/mL (≈ 250 µM)	100 µg/mL (≈ 250 µM)	100 µg/mL (≈ 250 µM)
Cc1ccc2nc(-c3ccc(/N=c4\oc5c(C)ncc(CO)c5cc4C(=O)Nc4ccccc4)cc3)sc2c1	100 µg/mL (≈ 188 µM)	50 µg/mL (≈ 93.9 µM)	25 µg/mL (≈ 46.9 µM)	50 µg/mL (≈ 93.9 µM)	100 µg/mL (≈ 188 µM)

SMILES	MIC (Staphylococcus aureus)	MIC (Candida albicans)	MIC (Escherichia coli)	MIC (Proteus vulgaris)	MIC (Pseudomonas aeruginosa)
COc1cc(NC(=O)c2cc3c(CO)cnc(C)c3o/c2=N\c2ccc(C(N)=O)cc2)cc(OC)c1	50 µg/mL (≈ 102 µM)	25 µg/mL (≈ 51.2 µM)	50 µg/mL (≈ 102 µM)	50 µg/mL (≈ 102 µM)	50 µg/mL (≈ 102 µM)
Cc1ncc(CO)c2cc(C(=O)Nc3ccccc3)/c(=N/c3ccc(Oc4ccccc4)cc3)oc12	50 µg/mL (≈ 105 µM)	50 µg/mL (≈ 105 µM)	25 µg/mL (≈ 52.4 µM)	50 µg/mL (≈ 105 µM)	50 µg/mL (≈ 105 µM)
Cc1cc(C)cc(/N=c2\oc3c(C)ncc(CO)c3cc2C(=O)Nc2ccccc2C)c1	100 µg/mL (≈ 234 µM)	100 µg/mL (≈ 234 µM)	100 µg/mL (≈ 234 µM)	100 µg/mL (≈ 234 µM)	50 µg/mL (≈ 117 µM)
CCOc1ccc(/N=c2\oc3c(C)ncc(CO)c3cc2C(=O)Nc2cccc(C)c2)cc1	50 µg/mL (≈ 113 µM)	50 µg/mL (≈ 113 µM)	50 µg/mL (≈ 113 µM)	50 µg/mL (≈ 113 µM)	25 µg/mL (≈ 56.4 µM)
Cc1ccc(NC(=O)c2cc3c(CO)cnc(C)c3o/c2=N\c2ccc(Br)cc2)cc1	25 µg/mL (≈ 52.3 µM)	25 µg/mL (≈ 52.3 µM)	50 µg/mL (≈ 105 µM)	50 µg/mL (≈ 105 µM)	50 µg/mL (≈ 105 µM)
Cc1cccc(NC(=O)c2cc3c(CO)cnc(C)c3o/c2=N\c2ccc(C)c(C)c2)c1	50 µg/mL (≈ 117 µM)	12.5 µg/mL (≈ 29.2 µM)	25 µg/mL (≈ 58.5 µM)	50 µg/mL (≈ 117 µM)	12.5 µg/mL (≈ 29.2 µM)
CCc1cccc(/N=c2\oc3c(C)ncc(CO)c3cc2C(=O)Nc2ccccc2)c1	100 µg/mL (≈ 242 µM)	100 µg/mL (≈ 242 µM)	100 µg/mL (≈ 242 µM)	100 µg/mL (≈ 242 µM)	100 µg/mL (≈ 242 µM)
COc1ccc(NC(=O)c2cc3c(CO)cnc(C)c3o/c2=N\c2ccc(Cl)c(Cl)c2)cc1	12.5 µg/mL (≈ 25.8 µM)	12.5 µg/mL (≈ 25.8 µM)	25 µg/mL (≈ 51.6 µM)	25 µg/mL (≈ 51.6 µM)	25 µg/mL (≈ 51.6 µM)
Cc1cccc(NC(=O)c2cc3c(CO)cnc(C)c3o/c2=N\c2cccc(Cl)c2)c1	100 µg/mL (≈ 230 µM)	50 µg/mL (≈ 115 µM)	50 µg/mL (≈ 115 µM)	100 µg/mL (≈ 230 µM)	50 µg/mL (≈ 115 µM)
COc1ccccc1/N=c1\oc2c(C)ncc(CO)c2cc1C(=O)Nc1ccc(C)cc1	100 µg/mL (≈ 233 µM)	25 µg/mL (≈ 58.2 µM)	50 µg/mL (≈ 116 µM)	100 µg/mL (≈ 233 µM)	50 µg/mL (≈ 116 µM)
O=C(O)c1cn(C2CC2)c2cc(N3CCNCC3)c(F)cc2c1=O [CIPROFLOXACIN]	–	–	25 µg/mL (≈ 75.4 µM)	12.5 µg/mL (≈ 37.7 µM)	–
COc1ccc(NC(=O)c2cc3c(CO)cnc(C)c3o/c2=N\c2ccc(OC)c(OC)c2)c(OC)c1	25 µg/mL (≈ 49.5 µM)	50 µg/mL (≈ 98.9 µM)	50 µg/mL (≈ 98.9 µM)	50 µg/mL (≈ 98.9 µM)	50 µg/mL (≈ 98.9 µM)
Cc1ccc(NC(=O)c2cc3c(CO)cnc(C)c3o/c2=N\c2ccc(Cl)c(Cl)c2)cc1	100 µg/mL (≈ 214 µM)	25 µg/mL (≈ 53.4 µM)	100 µg/mL (≈ 214 µM)	50 µg/mL (≈ 107 µM)	50 µg/mL (≈ 107 µM)
CCc1ccccc1/N=c1\oc2c(C)ncc(CO)c2cc1C(=O)Nc1ccc(C)cc1	50 µg/mL (≈ 117 µM)	50 µg/mL (≈ 117 µM)	50 µg/mL (≈ 117 µM)	50 µg/mL (≈ 117 µM)	50 µg/mL (≈ 117 µM)
Cc1ccc(/N=c2\oc3c(C)ncc(CO)c3cc2C(=O)Nc2cccc(C)c2)cc1	50 µg/mL (≈ 121 µM)	50 µg/mL (≈ 121 µM)	50 µg/mL (≈ 121 µM)	50 µg/mL (≈ 121 µM)	50 µg/mL (≈ 121 µM)
Cc1cccc(/N=c2\oc3c(C)ncc(CO)c3cc2C(=O)Nc2ccccc2C)c1	100 µg/mL (≈ 242 µM)	12.5 µg/mL (≈ 30.2 µM)	50 µg/mL (≈ 121 µM)	25 µg/mL (≈ 60.5 µM)	50 µg/mL (≈ 121 µM)
Cc1ncc(CO)c2cc(C(=O)Nc3ccccc3F)/c(=N/c3ccc(C(F)(F)F)cc3)oc12	50 µg/mL (≈ 106 µM)	25 µg/mL (≈ 53 µM)	50 µg/mL (≈ 106 µM)	100 µg/mL (≈ 212 µM)	50 µg/mL (≈ 106 µM)
CCOC(=O)c1ccc(/N=c2\oc3c(C)ncc(CO)c3cc2C(=O)Nc2ccccc2)cc1	50 µg/mL (≈ 109 µM)	50 µg/mL (≈ 109 µM)	50 µg/mL (≈ 109 µM)	50 µg/mL (≈ 109 µM)	50 µg/mL (≈ 109 µM)
